13 compounds from ChEMBL document CHEMBL5335784, “Discovery of a novel 1,3,4-oxadiazol-2-one-based NLRP3 inhibitor as a pharmacological agent to mitigate cardiac and metabolic complications in an experimental model of diet-induced metaflammation” (Eur J Med Chem, 2023) can be followed below.

For orientation: logD means lipophilicity at a set pH, counting ionised and neutral species. Low values mean lower lipophilicity, high ones higher lipophilicity.

Series [1] can be described thus: Cytotoxicity against human THP-1 cells assessed as reduction in cell viability measured after 72 hr by MTT assay. It is filed as toxicity, cell-based. As to conditions: read-out: TC50. A digest of the protocol:
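Undifferentiated THP-1 cells exposed to 0.1–100 μM compound for 72 h. Viability read by MTT reduction at 570 nm. TC50 from concentration–response; three experiments.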
For orientation: Formazan colour is commonly taken as a measure of viable cells.

A short description of series [2]: n-Octanol/water distribution coefficient, log D of the compound at pH 7.4 measured after 4 hrs by shake flask method. The series is classed as physicochemical. In short, it runs like this: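 Shake-flask at room temperature between n-octanol and 50 mM phosphate buffer pH 7.4, ionic strength 0.15 M KCl. Phases were pre-saturated by 4 h shaking. Compound at about 0.1 mg/ml in buffer, shaken about 20 min with n-octanol, then centrifuged at 10000 rpm for 10 min.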

Series [3] can be described thus: Metabolic stability of the compound in human THP-1 cells at 100 uM measured after 24 hrs by RP-HPLC analysis. The following applies: thp-1, 24 h. It is filed as ADME, cell-based. In short, it runs like this:
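Lysate from PMA-differentiated THP-1 cells (RIPA buffer) at 37 °C with compound at 100 μM, added from 10 mM DMSO stock. Aliquots deproteinized with CH3CN/0.1% TFA, centrifuged, filtered and quantified by RP-HPLC at 226/254 nm against external standards. Pseudo-first-order t1/2 from exponential decay fit; three independent experiments.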

A short description of series [4]: Stability of the compound in PBS at 100 uM at pH 7.4 measured after 24 hrs by RP-HPLC analysis. It is filed as physicochemical. As to conditions: buffer, pH 7.4, 24 h. A digest of the protocol: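 Compound added from 10 mM DMSO stock to 50 mM PBS pH 7.4 at 37 °C. Sampled at intervals over 48 h and analysed by RP-HPLC with UV detection at 226/254 nm against calibration standards.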

Series [5] is described as follows: Metabolic stability of the compound in human serum at 100 uM measured after 24 hrs by RP-HPLC analysis. It is filed as ADME, cell-free. In short, it runs like this:
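Human male AB serum at 37 °C with compound at 100 μM (from 10 mM DMSO stock), sampled over 24 h. Aliquots deproteinized with CH3CN/0.1% TFA, centrifuged, filtered and analysed by RP-HPLC (phenyl column, 226/254 nm) with calibration 1-100 μM. Pseudo-first-order t1/2 from exponential decay fit.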

For the compound `O=c1oc(Cc2ccccc2Cl)nn1Cc1nn[nH]n1`, in series [1], the CC50 at 72 h is above 100 µM. In addition, in series [2], the logD at 4 h is -1.09. With `CCOC(=O)c1ccc(Cn2nc(Cc3ccccc3Cl)oc2=O)cc1`, in series [1], the CC50 at 72 h is above 100 µM. On to `O=C(O)c1ccc(-c2nc(Cc3cccc(C(F)(F)F)c3)no2)cc1`, for which, in series [1], the CC50 at 72 h came to 27.3 µM. Regarding `CCOC(=O)CN(C)c1nnc(NC(=O)c2ccccc2Cl)s1`, the CC50 at 72 h in series [1] was 96.1 µM.

With `CC(C)c1cc(Cl)cc(C(C)C)c1NC(=O)NS(=O)(=O)c1cc(C(C)(C)O)co1`, in series [1], the CC50 at 72 h was found to be 92.5 µM. As for `O=C(O)Cn1nc(Cc2ccccc2Cl)oc1=O`, the CC50 at 72 h in series [1] was 94.6 µM. The Stability result in series [3], in series [4] and in series [5] was “Stable” each time. The compound further had a logD at 4 h in series [2] of -1.66. As for `COC(=O)c1ccc(-c2noc(Cc3ccccc3Cl)n2)cc1`, the CC50 at 72 h in series [1] is above 100 µM.

Turning to `COC(=O)c1ccc(-c2nc(Cc3cccc(C(F)(F)F)c3)no2)cc1`, the CC50 at 72 h in series [1] is above 100 µM. On to `CCOC(=O)C1CCCN(c2nnc(NC(=O)c3ccccc3Cl)s2)C1` (centres undefined), for which, in series [1], the CC50 at 72 h was 79.7 µM. On the same count and under the same terms, for `COC(=O)c1ccc(-c2noc(Cc3cccc(C(F)(F)F)c3)n2)cc1` the value was 94.5 µM.

Regarding `CC(C)(C)OC(=O)Cn1nc(Cc2ccccc2Cl)oc1=O`, in series [1], the CC50 at 72 h amounted to 98.9 µM. Besides, in series [2], the logD at 4 h turned out to be 3.1.

For the compound `CCOC(=O)CN(Cc1ccccc1)c1nnc(NC(=O)c2ccccc2Cl)s1`, the CC50 at 72 h in series [1] was 91.6 µM. On to `COc1ccc(Cn2nc(Cc3ccccc3Cl)oc2=O)cc1`, for which the CC50 at 72 h in series [1] stood at 64.8 µM.
